In ChEMBL document CHEMBL1124291, “New actinomycin D analogues as superior chemotherapeutic agents against primary and advanced colon tumors and colon xenografts in nude mice” (J Med Chem, 1988):
Starred links: 1 amine or outer side, 2 acyl side, 3 side chain; linkers in the order of their positions; H or OH if unused. Positions of bridges follow the written chain, without caps; N, C: chain ends. Non-standard residues stand in square brackets, D forms with d. Residues, ends and D or L forms follow the SMILES beside them. Chains are numbered I, II in the order given. Actinocin(9to1) = Cc1c2oc3c(C)ccc(C(=O)[*:1])c3nc-2c(C(=O)[*:2])c(N)c1=O; NMeV = CN[C@H](C(=O)O)C(C)C; Sar = CNCC(=O)O

Columns and labels:
MC-38 [1] = experiment: Activity against advanced carcinoma C38 Tumor in CDF1 Mice at dose 2.0 mg/Kg measured as % inhibition of tumor; assay type: functional; details: Mus musculus
MC-38 [2] = experiment: Activity against advanced carcinoma C38 Tumor in CDF1 Mice at dose 3.0 mg/Kg measured as % inhibition of tumor; assay type: functional; details: Mus musculus
MC-38 [3] = experiment: Activity against advanced carcinoma C38 Tumor in CDF1 Mice at dose 4.0 mg/Kg measured as % inhibition of tumor; assay type: functional; details: Mus musculus
MC-38 [4] = experiment: Mean survival time of treated / untreated group x100. (number of over 100-day survivors/number of total mice in the group) at a dose 3.0 mg/kg; assay type: functional, Mus musculus
Procedure, shortened: (§1)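 CDF1 mice were implanted sc on day 0 with colon 38 adenocarcinoma fragments (70 mg) and given iv drug on days 1, 5 and 9. %T/C = median survival of treated / untreated × 100. Number of mice surviving over 100 days / group total is given in parentheses.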

MC-38 [5] = experiment: Number of toxic deaths/number of mice in a group of non tumored mice treated in parallel with the tumor-bearing mice and observed for 100 days at a dose 2.0 mg/kg; value given as 0/9; assay type: functional, Mus musculus
Procedure, shortened: (§2)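 Non-tumored CDF1 mice were treated in parallel with colon 38 tumor-bearing mice: iv injections on days 1, 5 and 9, groups of nine. Deaths were counted over 100 days of observation and reported as toxic deaths / mice in group.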

MC-38 [6] = experiment: Number of toxic deaths/number of mice in a group of non tumored mice treated in parallel with the tumor-bearing mice and observed for 100 days at a dose 3.0 mg/kg; value given as 0/9; assay type: functional, Mus musculus; procedure, shortened: as §2
MC-38 [7] = experiment: Number of toxic deaths/number of mice in a group of non tumored mice treated in parallel with the tumor-bearing mice and observed for 100 days at a dose 4.0 mg/kg; value given as 3/9; assay type: toxicity, organism-based; parameters: dose 4 mg/kg; details: mouse, in vivo, 2400 h; procedure, shortened: as §2
MC-38 [8] = experiment: Number of toxic deaths/number of mice in a group of non tumored mice treated in parallel with the tumor-bearing mice and observed for 100 days at a dose 5.0 mg/kg; value given as 8/9; assay type: toxicity, organism-based; parameters: dose 5 mg/kg; details: mouse, in vivo, 2400 h; procedure, shortened: as §2
MC-38 [9] = experiment: Mean survival time of treated / untreated group x100. (number of over 100-day survivors/number of total mice in the group) at a dose 4.0 mg/kg; assay type: functional, Mus musculus; procedure, shortened: as §1
P388 [10] = experiment: Antitumor activity in P388/S(AMD sensitive) in male BDF1 mice measured as optimal dose
P388 [11] = experiment: Antitumor activity in P388/ADR (adriamycin resistant), in male BDF1 mice measured as optimal dose at dose 2.5-4.5 mg/kg/ inj, ip
MC-38 [12] = experiment: Activity against advanced carcinoma C38 Tumor in CDF1 Mice at dose 0.15 mg/kg measured as % inhibition of tumor; assay type: functional; details: Mus musculus
B16 [13] = experiment: In vivo Antitumor activity against B16 melanoma cells at a optimal dose measured as %ILS (%increase life span); assay type: functional, Mus musculus
Procedure, shortened: (§3)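 BDF1 mice in groups of nine were implanted ip on day 0 with 0.2 mL of 1:5 (w/v) B16 melanoma brei; drugs were given ip. Survival is reported as median survival time in days with range, and as %ILS, with survivors counted on day 65 out of total injected.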

B16 [14] = experiment: In vivo Antitumor activity against B16 melanoma cells at dose 250 ug/Kg /inj measured as Mean survival time (MST); assay type: functional, Mus musculus; procedure, shortened: as §3
MC-38 [15] = experiment: Activity against advanced carcinoma C38 Tumor in CDF1 Mice at dose 0.30 mg/kg measured as % inhibition of tumor; assay type: functional; details: Mus musculus
MC-38 [16] = experiment: Activity against advanced carcinoma C38 Tumor in CDF1 Mice at dose 0.45 mg/kg measured as % inhibition of tumor; assay type: functional; details: Mus musculus
MC-38 [17] = experiment: Activity against advanced carcinoma C38 Tumor in CDF1 Mice at dose 0.60 mg/kg measured as % inhibition of tumor; assay type: functional; details: Mus musculus
MC-38 [18] = experiment: Mean survival time of treated /untreated group x100. (number of over 100-day survivors/ number of total mice in the group) at a dose 0.60 mg/kg; assay type: functional, Mus musculus; details: dose 0.6 mg/kg; procedure, shortened: as §1
MC-38 [19] = experiment: Mean survival time of treated /untreategroup x100. (number of over 100-day survivors/ number of total mice in the group) at a dose 0.075 mg/kg; assay type: functional, Mus musculus; procedure, shortened: as §1
MC-38 [20] = experiment: Mean survival time of treated /untreategroup x100. (number of over 100-day survivors/ number of total mice in the group) at a dose 0.15 mg/kg; assay type: functional, Mus musculus; procedure, shortened: as §1
MC-38 [21] = experiment: Mean survival time of treated /untreategroup x100. (number of over 100-day survivors/ number of total mice in the group) at a dose 0.30 mg/kg; assay type: functional, Mus musculus; details: dose 0.3 mg/kg; procedure, shortened: as §1
MC-38 [22] = experiment: Mean survival time of treated /untreategroup x100. (number of over 100-day survivors/ number of total mice in the group) at a dose 0.45 mg/kg; assay type: functional, Mus musculus; procedure, shortened: as §1
MC-38 [23] = experiment: Number of toxic deaths/number of mice in a group of non tumored mice treated in parallel with the tumor-bearing mice and observed for 100 days at a dose 0.075 mg/Kg; value given as 0/9; assay type: functional, Mus musculus; procedure, shortened: as §2
MC-38 [24] = experiment: Number of toxic deaths/number of mice in a group of non tumored mice treated in parallel with the tumor-bearing mice and observed for 100 days at a dose 0.15 mg/Kg; value given as 1/9; assay type: toxicity; details: mouse, in vivo, 2400 h; procedure, shortened: as §2
MC-38 [25] = experiment: Number of toxic deaths/number of mice in a group of non tumored mice treated in parallel with the tumor-bearing mice and observed for 100 days at a dose 0.30 mg/Kg; value given as 0/9; assay type: functional, Mus musculus; procedure, shortened: as §2
MC-38 [26] = experiment: Number of toxic deaths/number of mice in a group of non tumored mice treated in parallel with the tumor-bearing mice and observed for 100 days at a dose 0.45 mg/Kg; value given as 1/9; assay type: toxicity; details: mouse, in vivo, 2400 h; procedure, shortened: as §2
MC-38 [27] = experiment: Activity against advanced carcinoma C38 Tumor in CDF1 Mice at dose 0.075 mg/kg measured as % inhibition of tumor; assay type: functional; details: Mus musculus
MC-38 [28] = experiment: Number of toxic deaths/number of mice in a group of non tumored mice treated in parallel with the tumor-bearing mice and observed for 100 days at a dose 0.60 mg/Kg; value given as 4/9; assay type: toxicity; details: mouse, in vivo, 0.6 mg/kg, 2400 h; procedure, shortened: as §2
HT-29 [29] = experiment: 50% inhibition of incorporationf precursor [3H]thymidine into DNA HT-29 cell lines; assay type: functional, cell-based; details: Homo sapiens, HT-29, 2 h
Procedure, shortened: (§4)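 HT-29 colon carcinoma monolayers, 10^4 cells per well, five wells per concentration. Drug exposure lasted 2 h, with [³H]thymidine and [2-¹⁴C]uridine (0.5 μCi each) added for the last hour. Cells were washed, trypsinized, counted and precipitated onto glass-fiber filters with 10% TCA. Acid-precipitable radioactivity was measured. IC50 is the concentration inhibiting 50% of incorporation; data are averages of replicate experiments.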

P388 [30] = experiment: 50% inhibition of incorporation of precursor [3H]thymidine into DNA P388 cell lines; assay type: functional, cell-based; details: Mus musculus, P388, 2 h
P388 [31] = experiment: 50% inhibition of incorporation precursor [14C]uridine into RNA P388 cell lines; assay type: functional, cell-based; details: Mus musculus
Rattus norvegicus [32] = organism: Rattus norvegicus; experiment: Percent of the unconverted metabolite from incubation mixture containing rat microsomes; assay type: functional
Procedure, shortened: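 Tritiated analogues were incubated with two systems. (T) sonicated P388 cell homogenates, 37 °C for 16 h. (M) liver microsomes from phenobarbital-induced rats, 6 h with an NADPH-generating system (glucose-6-phosphate dehydrogenase plus glucose 6-phosphate). Metabolites and water-soluble conjugates were isolated, separated by HPLC and expressed as percentages.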

Rattus norvegicus [33] = organism: Rattus norvegicus; experiment: DNA-cleaving ability expressed as % of closed circular pBR322 DNA cleaved at 10 uM conc; assay type: functional
Procedure, shortened: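 pBR322 DNA (200 μM nucleotides) in 10 mM Tris·HCl pH 7.8 and 50 mM NaCl, with 4 mM Na₂S₂O₄ and 100 μM FeCl₂. Incubated with drug for 1 h at 20 °C, kept air-saturated. Supercoiled and open-circular forms were separated by agarose gel electrophoresis, stained with ethidium bromide and quantitated by densitometry. % cleaved was calculated from the open- and closed-circular amounts.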

Rattus norvegicus [34] = organism: Rattus norvegicus; experiment: The formation of adrenochrome from epinephrine in the absence of SOD(super oxide dismutase); assay type: functional
Procedure, shortened: (§5)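 Drug-stimulated superoxide generation with rat liver microsomal enzymes and NADPH as cofactor. NADPH oxidation was read at 340 nm. Adrenochrome formed from epinephrine was read at 480 nm, with or without superoxide dismutase. % stimulation = [(drug-stimulated rate − basal rate)/basal rate] × 100. Values are mean ± standard error of triplicate analyses.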

Rattus norvegicus [35] = organism: Rattus norvegicus; experiment: The formation of adrenochrome from epinephrine in the presence of SOD(super oxide dismutase); + denotes ' Inhibited'; assay type: functional; procedure, shortened: as §5
Rattus norvegicus [36] = organism: Rattus norvegicus; experiment: Stimulation of NADPH oxidation in the presence of rat liver microsomes; assay type: functional; procedure, shortened: as §5
HT-29 [37] = experiment: 50% inhibition of incorporationf precursor [3H]thymidine into RNA HT-29 cell lines; assay type: functional, cell-based; details: Homo sapiens, HT-29, 2 h; in the assay text read “[14C]uridine” for “[3H]thymidine”; procedure, shortened: as §4
pBR322 plasmid DNA = experiment: DNA-cleaving ability expressed as % of closed circular pBR322 DNA cleaved at 100 uM conc
P388 (Mus musculus) = experiment: Percent of the unconverted metabolite from incubation mixture containing tumor cell homogenate(T)
P388 [38] = experiment: Antitumor activity in P388/ADR (adriamycin resistant), in male BDF1 mice measured as optimal dose at dose
P388 [39] = experiment: Antitumor activity in P388/S(AMD sensitive) in male BDF1 mice measured as optimal dose at dose 0.075-2.5 mg/kg/injection, ip

## COc1cccc2c1C(=O)c1c(O)c3c(c(O)c1C2=O)C[C@@](O)(C(=O)CO)C[C@@H]3O[C@H]1C[C@H](N)[C@H](O)[C@H](C)O1 [DOXORUBICIN]
MC-38 [1]
  inhibition in vivo at 2 mg/kg: 29%
MC-38 [2]
  inhibition in vivo at 3 mg/kg: 70%
MC-38 [3]
  inhibition in vivo at 4 mg/kg: 93%
MC-38 [4]
  T/C: 98%
MC-38 [5]
  Toxic deaths: 0
MC-38 [6]
  Toxic deaths: 0
MC-38 [7]
  Toxic deaths: 3
MC-38 [8]
  Toxic deaths: 8
MC-38 [9]
  T/C: 250%
P388 [10]
  optimal dose: 3 mg/kg
P388 [11]
  optimal dose: 3.5 mg/kg

## Cc1c2oc3c(C)ccc(C(=O)N[C@@H]4C(=O)N[C@H](C(C)C)C(=O)N5CCC[C@H]5C(=O)N(C)CC(=O)N(C)[C@@H](C(C)C)C(=O)O[C@@H]4C)c3nc-2c(C(=O)N[C@@H]2C(=O)N[C@H](C(C)C)C(=O)N3CCC[C@H]3C(=O)N(C)CC(=O)N(C)[C@@H](C(C)C)C(=O)O[C@@H]2C)c(N)c1=O [DACTINOMYCIN] (I: T[dV]P[Sar][NMeV] / II: T[dV]P[Sar][NMeV]; ester I:1-I:C, II:1-II:C; linker I:N-II:N via Actinocin(9to1))
MC-38 [12]
  inhibition in vivo at 0.15 mg/kg: 30%
B16 [13]
  ILS: 48%
B16 [14]
  MST: 43
MC-38 [15]
  inhibition in vivo at 0.3 mg/kg: 67%
MC-38 [16]
  inhibition in vivo at 0.45 mg/kg: 83%
MC-38 [17]
  inhibition in vivo at 0.6 mg/kg: 89%
MC-38 [18]
  T/C: 103%
MC-38 [19]
  T/C: 100%
MC-38 [20]
  T/C: 107%
MC-38 [21]
  T/C: 134%
MC-38 [22]
  T/C: 170%
MC-38 [23]
  Toxic deaths: 0
MC-38 [24]
  Toxic deaths: 1
MC-38 [25]
  Toxic deaths: 0
MC-38 [26]
  Toxic deaths: 1
MC-38 [27]
  inhibition in vivo at 0.075 mg/kg: 30%
MC-38 [28]
  Toxic deaths: 4
HT-29 [29]
  IC50: 900 nM
P388 [30]
  IC50: 1100 nM
P388 [31]
  IC50: 50 nM
Rattus norvegicus [32]
  Activity: 100%
Rattus norvegicus [33]
  Activity: 10%
Rattus norvegicus [34]
  Adrenochrome formation: 2.29 nM min-1 (mg of protein)-1
Rattus norvegicus [35]
  Adrenochrome formation: Inhibited
Rattus norvegicus [36]
  NADPH oxidation (nM min-1 (mg of protein)-1): 10
HT-29 [37]
  IC50: 100 nM
pBR322 plasmid DNA
  Activity: 22%
P388 (Mus musculus)
  Activity: 100%
P388 [38]
  optimal dose: 0.25 mg/kg
P388 [39]
  optimal dose: 0.25 mg/kg
